{
  "source": "ChEMBL document CHEMBL4340510",
  "about": "“Design, synthesis, and biological evaluation of truncated deguelin derivatives as Hsp90 inhibitors” (Eur J Med Chem, 2019)",
  "key": {"[1]": {"molecular_target": "T1, Heat shock protein HSP90 (Homo sapiens) (UniProt P07900+P08238)", "experiment": "Inhibition of HSP90 in human MCF7 cells assessed as decrease in phosphorylation of MAPK after 48 hrs by Western blot analysis", "type": "cell-based", "procedure,_shortened": "(§1)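 Cells are treated 48 h and washed twice in ice-cold PBS. They are lysed on ice for 20 min and spun at 13,000 g, 4 °C. 20 μg protein is run on 8-12% SDS-PAGE and transferred to PVDF. Membranes are probed overnight at 4 °C with primary antibodies (Bcl-xL, cleaved caspase-3, mTOR/p-mTOR, MAPK/p-MAPK, Akt/p-Akt, HIF-1α, survivin; β-actin/GAPDH loading). HRP secondary and chemiluminescence detection follow.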"}, "MCF7 [2]": {"test_system": "MCF7", "experiment": "Induction of apoptosis in human MCF7 cells assessed as peripherization of chromosome at 0.5 to 4 uM after 36 hrs by hoechst 33258 staining-based fluorescence microscopy", "type": "functional, cell-based", "procedure,_shortened": "(§2)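 Approximately 5×10^4 cells per well are exposed to 0, 0.5, 1.0, 2.0 or 4.0 μM for 36 h. Cells are PBS-washed and fixed in 4% paraformaldehyde for 30 min. They are stained with 20 μg/ml Hoechst 33258 for 15 min at room temperature in the dark, and nuclear morphology is examined by fluorescence microscopy.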"}, "MCF7 [3]": {"test_system": "MCF7", "experiment": "Induction of apoptosis in human MCF7 cells assessed as increase in early apoptotic cells at 0.5 to 4 uM after 36 hrs by Annexin V-FITC/propidium iodide double staining-based flow cytometry relative to control", "type": "functional", "procedure,_shortened": "(§3)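 Cells (1×10^5/well) are cultured 24 h, then treated in triplicate for 36 h at 0.5, 1.0, 2.0 or 4.0 μM. Vehicle is 1‰ DMSO in complete medium. Cells are stained with FITC-Annexin V and PI for 15 min in the dark and analysed by flow cytometry. Mean±SD of three independent experiments.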"}, "[4]": {"molecular_target": "T1, Heat shock protein HSP90 (Homo sapiens)", "experiment": "Inhibition of HSP90 in human MCF7 cells assessed as down regulation of HIF-1alpha expression after 48 hrs by Western blot analysis", "type": "cell-based", "procedure,_shortened": "as §1"}, "MCF7 [5]": {"test_system": "MCF7", "experiment": "Cell cycle arrest in human MCF7 cells assessed as accumulation at S phase at 0.5 uM after 48 hrs by propidium iodide staining-based flow cytometry (reference value: 16.64%)", "type": "functional", "procedure,_shortened": "(§4)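 5×10^4 cells are seeded, incubated overnight, then treated 48 h. Cells are washed in cold PBS and fixed in 70% ethanol at −20 °C for 12 h. They are then stained with 100 µg/mL RNase plus 50 µg/mL PI in PBS, 37 °C for 30 min. DNA content is measured by flow cytometry.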"}, "MCF7 [6]": {"test_system": "MCF7", "experiment": "Antimigratory activity in human MCF7 cells at 250 to 1000 nM after 24 hrs by phase contrast inverted microscopy-based scratch wound healing assay", "type": "functional, cell-based", "procedure,_shortened": "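Cells are grown to confluence in DMEM with 10% FBS and scratched with a sterile 200 μL pipette tip. Wounds are imaged by phase contrast on an inverted microscope (10× objective) at 0, 24 and 48 h. Eight images per treatment are analysed by drawing lines at the wound edges of migrating cells.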"}, "MCF7 [7]": {"test_system": "MCF7", "experiment": "Cell cycle arrest in human MCF7 cells assessed as accumulation at G2 phase at 2 uM after 48 hrs by propidium iodide staining-based flow cytometry (reference value: 22.74%)", "type": "functional", "procedure,_shortened": "as §4"}, "MCF7 [8]": {"test_system": "MCF7", "experiment": "Cell cycle arrest in human MCF7 cells assessed as accumulation at G2 phase at 4 uM after 48 hrs by propidium iodide staining-based flow cytometry (reference value: 22.74%)", "type": "functional", "procedure,_shortened": "as §4"}, "MCF7 [9]": {"test_system": "MCF7", "experiment": "Cell cycle arrest in human MCF7 cells assessed as accumulation at G2 phase at 4 uM after 48 hrs by propidium iodide staining-based flow cytometry (reference value: […])"}, "MCF7 [10]": {"test_system": "MCF7", "experiment": "Antiinvasive activity in human MCF7 cells after 24 hrs by crystal violet dye-based transwell matrix penetration assay", "type": "functional, cell-based", "procedure,_shortened": "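Matrigel-coated transwell invasion chambers, 1×10^4 cells seeded in the upper chamber, 37 °C for 24 h. Non-invaded cells are swabbed off. Invaded cells on the underside are fixed in 1% paraformaldehyde, stained with crystal violet and counted in ten random 200× fields per well. Result is the mean cells per field, from three independent experiments.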"}, "[11]": {"molecular_target": "T1, Heat shock protein HSP90 (Homo sapiens)", "experiment": "Inhibition of HSP90 in human MCF7 cells assessed as reduction in AKT expression at 4 uM by coimmunoprecipitation-based Western blot assay", "type": "cell-based", "procedure,_shortened": "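Cells are treated with 4 μM. Anti-Hsp90 or anti-Akt antibodies are added to the supernatants, and immune complexes are pulled down with protein A agarose. Complexes are eluted by boiling in loading buffer and immunoblotted with anti-Hsp90 or anti-Akt antibodies.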"}, "MCF7 [12]": {"test_system": "MCF7", "experiment": "Cell cycle arrest in human MCF7 cells assessed as increase in accumulation at S phase after 48 hrs by propidium iodide staining-based flow cytometry", "type": "functional", "procedure,_shortened": "as §4"}, "MCF7 [13]": {"test_system": "MCF7", "experiment": "Induction of apoptosis in human MCF7 cells assessed as increase in cleaved-caspase3 expression at 1 to 4 uM after 48 hrs by Western blot analysis", "type": "functional, cell-based", "procedure,_shortened": "as §1"}, "MCF7 [14]": {"test_system": "MCF7", "experiment": "Induction of apoptosis in human MCF7 cells assessed as decrease in Bcl-xL expression at 1 to 4 uM after 48 hrs by Western blot analysis"}, "MCF7 [15]": {"test_system": "MCF7", "experiment": "Cell cycle arrest in human MCF7 cells assessed as accumulation at G1 phase at 1 uM after 48 hrs by propidium iodide staining-based flow cytometry (reference value: 60.61%)", "type": "functional", "procedure,_shortened": "as §4"}, "[16]": {"molecular_target": "T1, Heat shock protein HSP90 (Homo sapiens)", "experiment": "Inhibition of HSP90 in human MCF7 cells assessed as decrease in phosphorylation of mTOR after 48 hrs by Western blot analysis", "type": "cell-based", "procedure,_shortened": "as §1"}, "[17]": {"molecular_target": "T1, Heat shock protein HSP90 (Homo sapiens)", "experiment": "Inhibition of monoclonal antibody binding to HSP90 (unknown origin) by immunoprecipitation-based Western blot analysis", "type": "protein assay"}, "MCF7 [18]": {"test_system": "MCF7", "experiment": "Cell cycle arrest in human MCF7 cells assessed as accumulation at G1 phase at 4 uM after 48 hrs by propidium iodide staining-based flow cytometry (reference value: 60.61%)", "type": "functional", "procedure,_shortened": "as §4"}, "[19]": {"molecular_target": "T1, Heat shock protein HSP90 (Homo sapiens)", "experiment": "Inhibition of HSP90 in human MCF7 cells assessed as decrease in phosphorylation of AKT after 48 hrs by Western blot analysis", "type": "cell-based", "procedure,_shortened": "as §1"}, "MCF7 [20]": {"test_system": "MCF7", "experiment": "Cell cycle arrest in human MCF7 cells assessed as accumulation at G1 phase at 0.5 uM after 48 hrs by propidium iodide staining-based flow cytometry (reference value: 60.61%)", "type": "functional", "procedure,_shortened": "as §4"}, "MCF7 [21]": {"test_system": "MCF7", "experiment": "Antiinvasive activity in human MCF7 cells assessed as number of invaded cells at 1 uM after 24 hrs by crystal violet dye-based transwell matrix penetration assay (reference value: 172.1 +/- 8.3)", "type": "functional"}, "MCF7 [22]": {"test_system": "MCF7", "experiment": "Cell cycle arrest in human MCF7 cells assessed as accumulation at G2 phase at 1 uM after 48 hrs by propidium iodide staining-based flow cytometry (reference value: 22.74%)", "type": "functional", "procedure,_shortened": "as §4"}, "MCF7 [23]": {"test_system": "MCF7", "experiment": "Induction of apoptosis in human MCF7 cells assessed as increase in late apoptotic cells at 0.5 to 4 uM after 36 hrs by Annexin V-FITC/propidium iodide double staining-based flow cytometry relative to control", "type": "functional", "procedure,_shortened": "as §3"}, "MCF7 [24]": {"test_system": "MCF7", "experiment": "Induction of apoptosis in human MCF7 cells assessed as condensation of chromosome at 0.5 to 4 uM after 36 hrs by hoechst 33258 staining-based fluorescence microscopy", "type": "functional, cell-based", "procedure,_shortened": "as §2"}, "MCF7 [25]": {"test_system": "MCF7", "experiment": "Antiproliferative activity against human MCF7 cells after 72 hrs by MTT assay", "type": "functional, cell-based", "conditions": "MCF7, 72 h", "procedure,_shortened": "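Cells in RPMI 1640 are seeded at 4,000 cells/well and held 24 h at 37 °C, 5% CO2. Medium is replaced with compound-containing medium (DMSO ≤0.25%) for 72 h at 37 °C. MTT read-out by absorbance at 570 nm. Quadruplicate wells, repeated three times; values are means of three independent experiments.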"}},
  "note": "Calls of active or inactive are those of the source. The calls are words filed in the database; no cut-off is given here.",
  "data": [
    {"smiles": "COc1cc(OC)c(OC)cc1CC(=O)c1ccc2c(c1OC)C=CC(C)(C)O2", "values": [
      {"measurement": "inhibition", "setting": "[1]", "result": "Dose-dependent effect"},
      {"measurement": "Activity", "setting": "MCF7 [2]", "result": "Active"},
      {"measurement": "Activity", "setting": "MCF7 [3]", "result": "13.6 - 71.8%"},
      {"measurement": "inhibition", "setting": "[4]", "result": "Dose-dependent effect"},
      {"measurement": "Activity", "setting": "MCF7 [5]", "result": 22.99, "unit": "%"},
      {"measurement": "Activity", "setting": "MCF7 [6]", "result": "Active"},
      {"measurement": "Activity", "setting": "MCF7 [7]", "result": 34.16, "unit": "%"},
      {"measurement": "Activity", "setting": "MCF7 [8]", "result": 29.7, "unit": "%"},
      {"measurement": "Activity", "setting": "MCF7 [9]", "result": 29.58, "unit": "%"},
      {"measurement": "Activity", "setting": "MCF7 [10]", "result": "Dose-dependent effect"},
      {"measurement": "inhibition", "setting": "[11]", "result": "Active"},
      {"measurement": "Activity", "setting": "MCF7 [12]", "result": "Dose-dependent effect"},
      {"measurement": "Activity", "setting": "MCF7 [13]", "result": "Active"},
      {"measurement": "Activity", "setting": "MCF7 [14]", "result": "Active"},
      {"measurement": "Activity", "setting": "MCF7 [15]", "result": 55.26, "unit": "%"},
      {"measurement": "inhibition", "setting": "[16]", "result": "Dose-dependent effect"},
      {"measurement": "inhibition", "setting": "[17]", "result": "Dose-dependent effect"},
      {"measurement": "Activity", "setting": "MCF7 [18]", "result": 40.72, "unit": "%"},
      {"measurement": "inhibition", "setting": "[19]", "result": "Dose-dependent effect"},
      {"measurement": "Activity", "setting": "MCF7 [20]", "result": 57.49, "unit": "%"},
      {"measurement": "Activity", "setting": "MCF7 [21]", "result": 63.2},
      {"measurement": "Activity", "setting": "MCF7 [22]", "result": 21.55, "unit": "%"},
      {"measurement": "Activity", "setting": "MCF7 [23]", "result": "13.6 - 71.8%"},
      {"measurement": "Activity", "setting": "MCF7 [24]", "result": "Active"},
      {"measurement": "IC50", "setting": "MCF7 [25]", "result": 2.51, "unit": "µM"}
    ]}
  ]
}
